Screening data as filed in PubChem BioAssay.
Jurkat tox 60K = reduces viability or proliferation of Jurkat cells; Jurkat E6.1 viability, ATP luminescence, 48 h; inhibition, % at 4 µM; actives 1.2% (n = 56,000); AID 463;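 active = inhibition above the mean inhibition of all tested compounds plus 3 SD, cut at about 28% in these data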
M1 agonist = M1 muscarinic receptor agonism; CHO-M1 cells, Fluo-4 calcium fluorescence, agonist mode; hits give high values; B-score at 10 µM; actives 3% (n = 64,000); AID 626;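 active = fluorescence rise, raw or as B-score row- and column-corrected plate score, outside the 99.7% band of its plate's samples, either direction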
M1 antagonist = blocks the rat M1 muscarinic receptor response to acetylcholine. CHO-M1 cells, Fluo-4 calcium, ACh EC80 antagonist mode; hits give low values. B-score at 10 µM. actives 3.4% (n = 64,000);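 active = calcium fluorescence response, raw or row-and-column corrected B-score, differing from the plate sample mean either way at a set confidence level, mostly lower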
JNK3 inh = blocks human JNK3 kinase activity. P53779. purified JNK3 kinase activity, HTS. inhibition, % at 8 µM. actives 0.61% (n = 60,000). AID 746; in the data active = inhibition above about 17%
Target sequence (P53779 whole entry, looked up): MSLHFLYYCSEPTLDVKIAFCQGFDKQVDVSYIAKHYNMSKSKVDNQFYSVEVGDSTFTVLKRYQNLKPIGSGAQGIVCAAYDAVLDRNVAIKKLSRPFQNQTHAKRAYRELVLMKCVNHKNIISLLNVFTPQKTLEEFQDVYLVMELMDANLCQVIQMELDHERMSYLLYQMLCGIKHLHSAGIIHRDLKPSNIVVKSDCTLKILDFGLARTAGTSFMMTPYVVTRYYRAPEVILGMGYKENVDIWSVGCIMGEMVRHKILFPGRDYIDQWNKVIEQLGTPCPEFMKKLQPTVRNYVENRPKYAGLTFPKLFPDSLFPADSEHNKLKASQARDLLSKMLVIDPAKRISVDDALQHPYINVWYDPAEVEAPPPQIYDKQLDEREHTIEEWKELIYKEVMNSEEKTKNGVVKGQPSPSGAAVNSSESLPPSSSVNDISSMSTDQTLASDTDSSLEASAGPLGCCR
S1P3 agonist = agonists of human S1P3 receptor. Q99500. S1P3 NFAT-BLA reporter cells, agonism, FRET ratio; relative to 1 µM S1P, basal subtracted. activation, % at 4.5 µM. actives 0.1% (n = 60,000). AID 373;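 active = activation above the screen-wide mean plus 3 SD, cut at about 4.5% in these data, passing the limit was not always enough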
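Material: Human S1P3 NFAT-BLA reporter CHO cells | Incubation: Overnight plating, 4 h compound 37 °C, 2 h substrate RT | Signal: FRET β-lactamase substrate fluorescence, excitation 405 nm, 460/535 nm emission ratio, background-subtracted | Compound: 4.5 µM final, single dose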
S1P1 ag-PAM = agonists and agonism potentiators of human S1P1 receptor | actives 0.57% (n = 56,000) | S1P1 CRE-bla cells, forskolin, beta-lactamase FRET, potentiator mode; S1P1 agonist co-added at EC20, 2 nM; 100% = saturating reference agonist, 0% = basal | AID 449 | activation, % at 9.5 µM;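 active = activation above a cutoff set at the mean activation of all tested compounds plus 3 SD, cut at about 54% in these data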;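 also: forskolin at 4 µM as EC80 and the EC20 agonist is SEW2871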
Numbers stand for hits; 0 = inactive; - = no result given. A selection: hits, their analogues and other compounds. The true share with any hit is near 7.4%.

SMILES	Jurkat tox 60K	M1 agonist	M1 antagonist	JNK3 inh	S1P3 agonist	S1P1 ag-PAM
N#CN=C1CCCCCN1CC(N)=O	0	0	0	0	0	0
Cc1ccc2c(c1)N(CCC(=O)NCCCOC(C)C)C(=O)C(C)O2 (stereo not drawn)	0	0	0	0	0	0
CC(=O)Nc1nonc1NC(=O)CSc1ncn[nH]1	0	0	0	0	0	0
Clc1ccc(C2=Nn3c(nnc3-c3n[nH]c4c3CCC4)SC2)cc1	91.9	0	0	0	0	0
COc1ccccc1CC1(C)NC(=O)N(CC(=O)Nc2cc(C)on2)C1=O (stereo not drawn)	0	0	0	0	0	0
Nc1nc(N2CCOCC2)nc2ccccc12	0	0	0	0	0	0
Nc1ccc(N2CCOCC2)c(Cl)c1	0	0	0	0	0	92.7
COc1ccc2nc(NC(=O)CSc3nc4ccccc4o3)sc2c1	0	0	0	0	0	0
COc1cccc(C2/C(=C(\O)c3ccc(OC)c(OC)c3)C(=O)C(=O)N2c2cc(C)on2)c1 (stereo not drawn)	-	0	0	0	0	0
Cc1ccc2c(c1)nnn2C1CCN(CC(=O)N2c3ccccc3CC2C)CC1 (stereo not drawn)	0	0	0	0	0	0
O=C(O)CSc1ccc2ccccc2n1	0	0	0	17.7	0	0
Oc1ccc(N=Cc2ccc(O)c(O)c2)cc1	34.5	0	0	0	0	0
O=C(O)c1ccc2c(c1)N(Cc1ccccc1)C(=O)c1ccccc1S2=O (stereo not drawn)	0	0	0	0	0	0
Cc1cc(NC(=O)CS(=O)(=O)c2cn(Cc3cccc(F)c3)c3ccccc23)no1	-	0	3.61	-	-	-
COc1ccc(CC(=O)Nc2ccc(-c3noc(-c4cccc(OC)c4)n3)cc2)cc1	0	0	0	0	0	0
CCN(CC)S(=O)(=O)c1cccc(C(=O)Nc2nc3cc4c(cc3s2)OCCO4)c1	36	0	0	0	0	0
CCOC(=O)c1cc(C)n(-c2ccc(OC)c(OC)c2)c1C	-	0	0	0	0	0
CCOc1cc(C(=O)Nc2cnccn2)cc(OCC)c1OCC	51.3	0	0	0	0	0
COC(=O)COc1nc(C)c(Br)c(OC)n1	0	0	0	0	0	0
C=CS(=O)(=O)c1ccc(Oc2ccc(S(=O)(=O)C=C)cc2)cc1	100.2	0	0	0	0	124.5
COP(=O)(/C=C/c1ccccc1)C(O)c1ccc(F)cc1 (stereo not drawn)	0	0	0	0	0	0
Cc1nn(C(=O)c2cc3sccc3[nH]2)c(C)c1C	0	0	0	0	0	0
CCC(C)Nc1nc2c(c(=O)n(C)c(=O)n2C)n1Cc1cccc(C)c1 (stereo not drawn)	0	0	13	0	0	0
CCOC(=O)c1ccc(NS(=O)(=O)N2CCCCCC2)cc1	0	0	0	0	0	0
CCCc1cc(C(=O)N(C2CCCCC2)C2CCCCC2)no1	0	0	0	0	58.0	0
SMILES	Jurkat tox 60K	M1 agonist	M1 antagonist	JNK3 inh	S1P3 agonist	S1P1 ag-PAM
CCN(CC)S(=O)(=O)c1cc(C(=O)Nc2ccncc2)ccc1Cl	47.8	0	0	0	0	0
Cc1ccc(CN2C(=O)CSc3ccc(C(=O)NCCN4CCOCC4)cc32)cc1	0	0	0	0	0	0
CC(=O)c1c(N2CCN(Cc3ccccc3)CC2)[nH]c(-c2ccccc2)nc1=S	38.1	0	0	0	0	0
Cc1cc(C(=O)Nc2c(F)cc(F)cc2Br)no1	0	0	0	0	0	0
CCCn1c(=NC(=O)c2ccncc2)c(C#N)cc2c(=O)n3cccc(C)c3nc21	0	20	0	0	0	0
OC(CCCCN1CCCCC1)c1ccccc1 (stereo not drawn)	0	0	0	0	0	0
COc1cc(N2CCOCC2)ncn1	0	0	0	0	0	0
O=C(Nc1nnc(C23CC4CC(CC(C4)C2)C3)s1)c1ccco1	0	0	0	0	0	0
CCCn1c(NC(=O)C2CCN(S(=O)(=O)c3cccs3)CC2)nc2ccccc21	83.5	0	0	0	0	0
Oc1c(CN2CCCCC2)cc(Br)c2cccnc12	49.4	0	0	0	0	0
COc1cccc(-c2cc(C(=O)Nc3cc(OC)c(OC)c(OC)c3)no2)c1	67.0	2.38	0	0	0	0
COC(=O)C1C(=O)CC(C)(O)C(C(=O)OC)C1/C=C/c1ccccc1 (stereo not drawn)	0	0	0	0	0	0
COC(=O)c1c(-c2cccs2)csc1NC(=O)CN1CCOCC1	0	0	0	23.2	0	0
COc1cc(C2=NOC(C(=O)NCc3ccc(F)cc3)C2)cc(OC)c1OC (stereo not drawn)	96.1	0	0	0	0	0
O=C(Nc1c(F)cc(F)cc1Br)c1cc(-c2ccc(O)cc2)on1	0	0	0	0	0	98.8
CN(C)c1nc(N)nc(CSc2nc3cc(Cl)ccc3o2)n1	0	0	0	0	0	0
COc1ccc(NC(=O)C2CC(c3cc(OC)c(OC)c(OC)c3)=NO2)cc1OC (stereo not drawn)	0	0	0	0	0	0
O=C(CSc1nnc(Cc2ccccc2)n1C1CCCCC1)N1CCOCC1	0	0	1.12	0	0	0
COc1cccc(-c2nnc(SCC(=O)Nc3ccc(OC)c(OC)c3)n2N)c1	0	0	0	0	0	0
Cc1cc2nc(-c3ccc(NC(=O)C(C)C)cc3)oc2cc1C	0	0	0	0	0	108.3
CC1CCCC(C)N1C(=O)CSc1nnc(-c2c[nH]c3ccccc23)o1 (stereo not drawn)	0	0	0	0	0	0
Oc1cccc2ccc(Nc3ccccn3)nc12	72.4	0	0	0	0	0
Cc1ccc2nc(C(F)(F)F)c(C#N)c(N)c2c1	-	0	0	0	0	64.0
Cc1cccc(N=C(N2CCOCC2)P(=O)(N2CCOCC2)N2CCOCC2)c1	-	0	0	-	-	-
N=c1c2c(n(Cc3ccccc3)c3c1CCC3)CCC2	64.5	0	0	0	0	0
SMILES	Jurkat tox 60K	M1 agonist	M1 antagonist	JNK3 inh	S1P3 agonist	S1P1 ag-PAM
Cc1cc2nnc(SCc3ccccc3)n2c(N)n1	0	0	0	0	0	0
CCOC(=O)c1ccc(NCc2nc3ccccc3[nH]2)cc1	0	0	0	0	0	0
N#Cc1cccc(NC(=O)NCCc2c[nH]c3ccccc23)c1	0	0	0	0	0	0
NS(=O)(=O)c1ccc(NC(=O)c2ccccc2C(=O)N2CCCCC2)cc1	0	0	0	0	0	0
O=C(O)c1cn[nH]c1-n1cnnn1	0	-	-	0	0	0
Cc1cc(C)nc(SCC(=O)Nc2ccc(S(=O)(=O)Nc3nccs3)cc2)n1	0	0	0	0	0	0
O=C(O)CCSc1ccc2ccccc2n1	-	0	0	27.9	0	0
N=c1c2c(n(Cc3ccc(Cl)cc3)c3c1CCC3)CCC2	88.4	0	0	0	0	0
COc1cc(NS(=O)(=O)c2ccc3c(c2)oc(=O)n3C)cc(OC)c1OC	39.7	0	0	0	0	0
